Results taken from ChEMBL document CHEMBL4715736, “Identification of anticancer agents based on the thieno[2,3-b]pyridine and 1H-pyrazole molecular scaffolds” (2016).

tested on: UO-31; assay: Growth inhibition of human UO-31 cells assessed as cell growth at 100 uM incubated for 48 hrs by sulforhodamine B assay relative to control; assay type: functional; conditions: read-out: Activity

| Structure (SMILES) | growth at 100 µM |
| --- | --- |
| Cc1cc(C)c(NC(=O)c2sc3nc4c(cc3c2N)CN(Cc2ccccc2)CC4)c(C)c1 | -1% |

tested on: K562; assay: Growth inhibition of human K562 cells assessed as cell growth at 100 uM incubated for 48 hrs by sulforhodamine B assay relative to control; assay type: functional; conditions: read-out: Activity

| Structure (SMILES) | growth at 100 µM |
| --- | --- |
| Cc1cc(C)c(NC(=O)c2sc3nc4c(cc3c2N)CN(Cc2ccccc2)CC4)c(C)c1 | 13% |

tested on: UACC-62; assay: Growth inhibition of human UACC-62 cells assessed as cell growth at 1 uM incubated for 48 hrs by sulforhodamine B assay relative to control; assay type: functional; conditions: read-out: Activity

| Structure (SMILES) | growth at 1 µM |
| --- | --- |
| Cc1cc(C)c(NC(=O)c2sc3nc4c(cc3c2N)CN(Cc2ccccc2)CC4)c(C)c1 | 69% |

tested on: SK-OV-3; assay: Growth inhibition of human SK-OV-3 cells assessed as cell growth at 100 uM incubated for 48 hrs by sulforhodamine B assay relative to control; assay type: functional; conditions: read-out: Activity

| Structure (SMILES) | growth at 100 µM |
| --- | --- |
| Cc1cc(C)c(NC(=O)c2sc3nc4c(cc3c2N)CN(Cc2ccccc2)CC4)c(C)c1 | 16% |

tested on: SW-620; assay: Growth inhibition of human SW-620 cells incubated for 48 hrs by sulforhodamine B assay; assay type: functional; conditions: not given
Summary of the method: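 NCI DTP 60-line human tumour panel. Dose-response curves were run only for ligands active in the initial 10 µM screen. GI50 (concentration giving 50% of maximal inhibition of proliferation) and TGI (concentration giving total growth inhibition) were derived from these curves.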

| Structure (SMILES) | GI50 | LC50 (concentration killing 50% of cells) | TGI |
| --- | --- | --- | --- |
| Cc1cc(C)c(NC(=O)c2sc3nc4c(cc3c2N)CN(Cc2ccccc2)CC4)c(C)c1 | 2600 nM | > 100 µM | 17.1 µM |

tested on: CCRF-CEM; assay: Growth inhibition of human CCRF-CEM cells incubated for 48 hrs by sulforhodamine B assay; assay type: functional; conditions: not given
Summary of the method: (§1)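 NCI Developmental Therapeutics Program NCI60 panel. Compounds that were active in the 10 µM one-dose screen went on to dose–response testing. Growth at each concentration is expressed relative to untreated control (100%). GI50 (concentration giving 50% of maximal inhibition of proliferation) and TGI (concentration giving total growth inhibition) were derived from the curves.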

| Structure (SMILES) | GI50 | LC50 | TGI |
| --- | --- | --- | --- |
| Cc1cc(C)c(NC(=O)c2sc3nc4c(cc3c2N)CN(Cc2ccccc2)CC4)c(C)c1 | 3.16 µM | > 100 µM | 59.7 µM |

tested on: TK-10; assay: Growth inhibition of human TK-10 cells assessed as cell growth at 1 uM incubated for 48 hrs by sulforhodamine B assay relative to control; assay type: functional; conditions: read-out: Activity

| Structure (SMILES) | growth at 1 µM |
| --- | --- |
| Cc1cc(C)c(NC(=O)c2sc3nc4c(cc3c2N)CN(Cc2ccccc2)CC4)c(C)c1 | 95% |

tested on: NCI-H226; assay: Growth inhibition of human NCI-H226 cells assessed as cell growth at 0.1 uM incubated for 48 hrs by sulforhodamine B assay relative to control; assay type: functional; conditions: read-out: Activity

| Structure (SMILES) | growth at 0.1 µM |
| --- | --- |
| Cc1cc(C)c(NC(=O)c2sc3nc4c(cc3c2N)CN(Cc2ccccc2)CC4)c(C)c1 | 93% |

tested on: SK-MEL-5; assay: Growth inhibition of human SK-MEL-5 cells assessed as cell growth at 0.01 uM incubated for 48 hrs by sulforhodamine B assay relative to control; assay type: functional; conditions: read-out: Activity

| Structure (SMILES) | growth at 0.01 µM |
| --- | --- |
| Cc1cc(C)c(NC(=O)c2sc3nc4c(cc3c2N)CN(Cc2ccccc2)CC4)c(C)c1 | 98% |

tested on: SF-295; assay: Growth inhibition of human SF-295 cells assessed as cell growth at 0.1 uM incubated for 48 hrs by sulforhodamine B assay relative to control; assay type: functional; conditions: read-out: Activity

| Structure (SMILES) | growth at 0.1 µM |
| --- | --- |
| Cc1cc(C)c(NC(=O)c2sc3nc4c(cc3c2N)CN(Cc2ccccc2)CC4)c(C)c1 | 92% |

tested on: OVCAR-3; assay: Growth inhibition of human OVCAR-3 cells assessed as cell growth at 0.1 uM incubated for 48 hrs by sulforhodamine B assay relative to control; assay type: functional; conditions: read-out: Activity

| Structure (SMILES) | growth at 0.1 µM |
| --- | --- |
| Cc1cc(C)c(NC(=O)c2sc3nc4c(cc3c2N)CN(Cc2ccccc2)CC4)c(C)c1 | 105% |

tested on: MCF7; assay: Growth inhibition of human MCF7 cells assessed as cell growth at 1 uM incubated for 48 hrs by sulforhodamine B assay relative to control; assay type: functional; conditions: read-out: Activity

| Structure (SMILES) | growth at 1 µM |
| --- | --- |
| Cc1cc(C)c(NC(=O)c2sc3nc4c(cc3c2N)CN(Cc2ccccc2)CC4)c(C)c1 | 61% |

tested on: ACHN; assay: Growth inhibition of human ACHN cells assessed as cell growth at 100 uM incubated for 48 hrs by sulforhodamine B assay relative to control; assay type: functional; conditions: read-out: Activity

| Structure (SMILES) | growth at 100 µM |
| --- | --- |
| Cc1cc(C)c(NC(=O)c2sc3nc4c(cc3c2N)CN(Cc2ccccc2)CC4)c(C)c1 | 6% |

tested on: SF-539; assay: Growth inhibition of human SF-539 cells assessed as cell growth at 100 uM incubated for 48 hrs by sulforhodamine B assay relative to control; assay type: functional; conditions: read-out: Activity

| Structure (SMILES) | growth at 100 µM |
| --- | --- |
| Cc1cc(C)c(NC(=O)c2sc3nc4c(cc3c2N)CN(Cc2ccccc2)CC4)c(C)c1 | -45% |

tested on: MDA-MB-231; assay: Growth inhibition of human MDA-MB-231 cells assessed as cell growth at 100 uM incubated for 48 hrs by sulforhodamine B assay relative to control; assay type: functional; conditions: read-out: Activity

| Structure (SMILES) | growth at 100 µM |
| --- | --- |
| Cc1cc(C)c(NC(=O)c2sc3nc4c(cc3c2N)CN(Cc2ccccc2)CC4)c(C)c1 | -11% |

tested on: SNB-19; assay: Growth inhibition of human SNB-19 cells assessed as cell growth at 1 uM incubated for 48 hrs by sulforhodamine B assay relative to control; assay type: functional; conditions: read-out: Activity

| Structure (SMILES) | growth at 1 µM |
| --- | --- |
| Cc1cc(C)c(NC(=O)c2sc3nc4c(cc3c2N)CN(Cc2ccccc2)CC4)c(C)c1 | 87% |

tested on: HCC 2998; assay: Growth inhibition of human HCC 2998 cells assessed as cell growth at 1 uM incubated for 48 hrs by sulforhodamine B assay relative to control; assay type: functional; conditions: read-out: Activity; summary of the method: as §1

| Structure (SMILES) | growth at 1 µM |
| --- | --- |
| Cc1cc(C)c(NC(=O)c2sc3nc4c(cc3c2N)CN(Cc2ccccc2)CC4)c(C)c1 | 103% |

tested on: HOP-62; assay: Growth inhibition of human HOP-62 cells assessed as cell growth at 100 uM incubated for 48 hrs by sulforhodamine B assay relative to control; assay type: functional; conditions: read-out: Activity

| Structure (SMILES) | growth at 100 µM |
| --- | --- |
| Cc1cc(C)c(NC(=O)c2sc3nc4c(cc3c2N)CN(Cc2ccccc2)CC4)c(C)c1 | 7% |

tested on: HOP-92; assay: Growth inhibition of human HOP-92 cells assessed as cell growth at 1 uM incubated for 48 hrs by sulforhodamine B assay relative to control; assay type: functional; conditions: read-out: Activity

| Structure (SMILES) | growth at 1 µM |
| --- | --- |
| Cc1cc(C)c(NC(=O)c2sc3nc4c(cc3c2N)CN(Cc2ccccc2)CC4)c(C)c1 | 49% |

tested on: SK-MEL-28; assay: Growth inhibition of human SK-MEL-28 cells assessed as cell growth at 0.1 uM incubated for 48 hrs by sulforhodamine B assay relative to control; assay type: functional; conditions: read-out: Activity

| Structure (SMILES) | growth at 0.1 µM |
| --- | --- |
| Cc1cc(C)c(NC(=O)c2sc3nc4c(cc3c2N)CN(Cc2ccccc2)CC4)c(C)c1 | 97% |
